Results as given in ChEMBL document CHEMBL4138167, “Cytotoxicity, Hemolytic Toxicity, and Mechanism of Action of Pulsatilla Saponin D and Its Synthetic Derivatives” (J Nat Prod, 2018).
The source made the active and inactive calls. The calls are words filed in the database; no cut-off is given here.

Tests used:
[1] = Hemolytic activity against New Zealand rabbit erythrocytes measured after 60 mins; assay type: ADME, cell-based, Oryctolagus cuniculus, Erythrocyte; conditions: read-out: HD50
Summary of the method: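 Nonheparinized rabbit blood; erythrocytes washed three times in PBS pH 7.4, 10% suspension; compounds from 10 mM DMSO stock diluted in PBS to 5-500 μM; 100 μL suspension plus 1 mL sample, 37 °C 60 min with periodic stirring; centrifuged, supernatant A540; distilled water = 100% hemolysis, PBS blank subtracted; triplicate; HD50 = concentration giving 50% maximal hemolysis.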

[2] = test system: A549; assay: Cytotoxicity against human A549 cells after 48 hrs by MTT assay; assay type: functional, cell-based; conditions: A549, 48 h
[3] = (§1) Cytotoxicity against human KBVIN cells after 72 hrs by sulforhodamine B assay; assay type: functional, cell-based
[4] = test system: MDA-MB-231; assay: Cytotoxicity against human MDA-MB-231 cells after 72 hrs by sulforhodamine B assay; assay type: functional, cell-based; conditions: for IC50: MDA-MB-231, 72 h
[5] = test system: A549; assay: Cytotoxicity against human A549 cells after 72 hrs by sulforhodamine B assay; assay type: functional, cell-based; conditions: for IC50: A549, 72 h
[6] = test system: MCF7; assay: Cytotoxicity against human MCF7 cells after 72 hrs by sulforhodamine B assay; assay type: functional, cell-based; conditions: for IC50: MCF7, 72 h
[7] = test system: KB; assay: Cytotoxicity against human KB cells after 72 hrs by sulforhodamine B assay; assay type: functional, cell-based
[8] = organism: Homo sapiens; assay: as §1; assay type: functional, cell-based
[9] = test system: A549; assay: Induction of apoptosis in human A549 cells assessed as early apoptotic cells at 2 uM after 24 hrs by Annexin-V-FITC/propidium iodide staining based flow cytometric method (reference value: 1.43%); assay type: functional
[10] = test system: A549; assay: Induction of apoptosis in human A549 cells assessed as reduction in procaspase-9 level at 2 to 8 uM by Western blot analysis; assay type: functional, cell-based
Summary of the method: (§2)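 A549 cells exposed 24 h; lysed in Tris-Cl pH 6.8/4% SDS/glycerol/β-mercaptoethanol/PMSF/aprotinin buffer, cleared 12000g 15 min 4 °C, protein by BCA; 10-15% SDS-PAGE, PVDF transfer, primary antibodies overnight 4 °C, HRP secondaries, ECL detection; Lam A as loading control.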

[11] = test system: A549; assay: Cell cycle arrest in human A549 cells assessed as accumulation at G1-phase at 4 uM after 24 hrs by propidium iodide staining based flow cytometric analysis (reference value: 46.6%); assay type: functional
[12] = test system: A549; assay: Induction of apoptosis in human A549 cells assessed as early apoptotic cells at 4 uM after 24 hrs by Annexin-V-FITC/propidium iodide staining based flow cytometric method (reference value: 1.43%); assay type: functional
[13] = test system: A549; assay: Induction of apoptosis in human A549 cells assessed as increase in cleaved PARP level at 2 to 8 uM by Western blot analysis; assay type: functional, cell-based; summary of the method: as §2
[14] = test system: A549; assay: Induction of apoptosis in human A549 cells assessed as early apoptotic cells at 8 uM after 24 hrs by Annexin-V-FITC/propidium iodide staining based flow cytometric method (reference value: 1.43%); assay type: functional
[15] = test system: A549; assay: Cell cycle arrest in human A549 cells assessed as accumulation at G1-phase at 2 uM after 24 hrs by propidium iodide staining based flow cytometric analysis (reference value: 46.6%); assay type: functional
[16] = test system: A549; assay: Induction of apoptosis in human A549 cells assessed as late apoptotic cells at 4 uM after 24 hrs by Annexin-V-FITC/propidium iodide staining based flow cytometric method (reference value: 2.97%); assay type: functional
[17] = test system: A549; assay: Induction of apoptosis in human A549 cells assessed as late apoptotic cells at 2 uM after 24 hrs by Annexin-V-FITC/propidium iodide staining based flow cytometric method (reference value: 2.97%); assay type: functional
[18] = test system: A549; assay: Induction of apoptosis in human A549 cells assessed as reduction in procaspase-3 level at 2 to 8 uM by Western blot analysis; assay type: functional, cell-based; summary of the method: as §2
[19] = test system: A549; assay: Induction of apoptosis in human A549 cells assessed as late apoptotic cells at 8 uM after 24 hrs by Annexin-V-FITC/propidium iodide staining based flow cytometric method (reference value: 2.97%); assay type: functional
[20] = test system: A549; assay: Cell cycle arrest in human A549 cells assessed as accumulation at G1-phase at 8 uM after 24 hrs by propidium iodide staining based flow cytometric analysis (reference value: 46.6%); assay type: functional
[21] = test system: A549; assay: Induction of apoptosis in human A549 cells assessed as reduction in procaspase-8 level at 2 to 8 uM by Western blot analysis; assay type: functional, cell-based; summary of the method: as §2

| Structure (SMILES) | HC50 at 1 h [1] [µM] | IC50 [2] [µM] | IC50 [3] [µM] | IC50 [4] [µM] | IC50 [5] [µM] | IC50 [6] [µM] | IC50 [7] [µM] | further results |
| --- | --- | --- | --- | --- | --- | --- | --- | --- |
| C[C@@H]1O[C@@H](O[C@H]2[C@H](O[C@H]3CC[C@@]4(C)[C@@H](CC[C@]5(C)[C@@H]4C(=O)C=C4[C@@H]6CC(C)(C)CC[C@]6(C(=O)O)CC[C@]45C)[C@]3(C)CO)OC[C@H](O[C@@H]3O[C@H](CO)[C@@H](O)[C@H](O)[C@H]3O)[C@@H]2O)[C@H](O)[C@H](O)[C@H]1O | 239 | > 10 |  |  |  |  |  |  |
| C[C@@H]1O[C@@H](O[C@H]2[C@H](O[C@H]3CC[C@@]4(C)[C@@H](CC[C@]5(C)[C@@H]4CC=C4[C@@H]6CC(C)(C)CC[C@]6(C(=O)O)CC[C@]45C)[C@]3(C)CO)OC[C@H](O[C@@H]3O[C@H](CO)[C@@H](O)[C@H](O)[C@H]3O)[C@@H]2O)[C@H](O)[C@H](O)[C@H]1O [HEDERACOLCHISIDE A] |  | 6 |  |  |  |  |  |  |
| CC1(C)CC[C@]2(C(=O)NCCCC(=O)O)CC[C@]3(C)C(=CC[C@@H]4[C@@]5(C)CC[C@H](O)[C@@](C)(CO)[C@@H]5CC[C@]43C)[C@@H]2C1 |  |  | > 10 | > 10 | > 10 | > 10 | > 10 |  |
| C[C@@H]1O[C@@H](O[C@H]2[C@H](O[C@H]3CC[C@@]4(C)[C@@H](CC[C@]5(C)[C@@H]4CC(=O)[C@@H]4[C@@H]6CC(C)(C)CC[C@]6(C(=O)O)CC[C@]45C)[C@]3(C)CO)OC[C@H](O[C@@H]3O[C@H](CO)[C@@H](O)[C@H](O)[C@H]3O)[C@@H]2O)[C@H](O)[C@H](O)[C@H]1O | 73.1 | > 10 |  |  |  |  |  |  |
| CCOC(=O)CCCNC(=O)[C@]12CCC(C)(C)C[C@H]1C1=CC[C@@H]3[C@@]4(C)CC[C@H](OC(C)=O)[C@@](C)(COC(C)=O)[C@@H]4CC[C@@]3(C)[C@]1(C)CC2 | > 500 |  | 5.1 |  | 2.8 | 8.6 | 3.6 | Activity [8]: Dose-dependent effect; Activity [9]: 14.8%; Activity [10]: Active; Activity [11]: 61.1%; Activity [4]: Dose-dependent effect; Activity [12]: 26.5%; Activity [13]: Active; Activity [5]: Dose-dependent effect; Activity [6]: Dose-dependent effect; Activity [14]: 30.3%; Activity [15]: 53.4%; Activity [16]: 4.4%; Activity [17]: 3.8%; Activity [18]: Active; Activity [19]: 4.87%; Activity [20]: 68.4%; Activity [7]: Dose-dependent effect; Activity [21]: Active |
| CC1(C)CC[C@]2(C(=O)O)CC[C@]3(C)C(=CC[C@@H]4[C@@]5(C)CC[C@H](O)[C@@](C)(CO)[C@@H]5CC[C@]43C)[C@@H]2C1 [HEDERAGENIN] |  |  | > 10 | > 10 | > 10 | > 10 | > 10 |  |
| C[C@@H]1O[C@@H](O[C@H]2[C@H](O[C@H]3CC[C@@]4(C)[C@@H](CC[C@]5(C)[C@@H]4C(=O)C=C4[C@@H]6CC(C)(C)CC[C@]6(C(=O)NCC(=O)O)CC[C@]45C)[C@]3(C)CO)OC[C@H](O[C@@H]3O[C@H](CO)[C@@H](O)[C@H](O)[C@H]3O)[C@@H]2O)[C@H](O)[C@H](O)[C@H]1O |  | > 10 |  |  |  |  |  |  |
| CC(=O)OC[C@@]1(C)[C@@H]2CC[C@]3(C)[C@H](CC=C4[C@@H]5CC(C)(C)CC[C@]5(C(=O)O)CC[C@]43C)[C@@]2(C)CC[C@@H]1OC(C)=O |  |  | 8.5 | > 10 | 6.2 | > 10 | 7.4 |  |
| C[C@@H]1O[C@@H](O[C@H]2[C@H](O[C@H]3CC[C@@]4(C)[C@@H](CC[C@]5(C)[C@@H]4C[C@H](O)[C@]46OC(=O)[C@@]7(CCC(C)(C)C[C@H]74)CC[C@]65C)[C@]3(C)CO)OC[C@H](O[C@@H]3O[C@H](CO)[C@@H](O)[C@H](O)[C@H]3O)[C@@H]2O)[C@H](O)[C@H](O)[C@H]1O | 308 | > 10 |  |  |  |  |  |  |
| CCOC(=O)CCCCCNC(=O)[C@]12CCC(C)(C)C[C@H]1C1=CC[C@@H]3[C@@]4(C)CC[C@H](OC(C)=O)[C@@](C)(COC(C)=O)[C@@H]4CC[C@@]3(C)[C@]1(C)CC2 |  |  | > 10 |  | 5.1 | > 10 | 6.9 |  |
| CC(=O)O[C@H]1C(=O)[C@@]2(C)[C@H]([C@H](OC(=O)c3ccccc3)[C@]3(O)C[C@H](OC(=O)[C@H](O)[C@@H](NC(=O)c4ccccc4)c4ccccc4)C(C)=C1C3(C)C)[C@]1(OC(C)=O)CO[C@@H]1C[C@@H]2O [PACLITAXEL] |  |  | 1.86 |  |  |  |  |  |
| CC1(C)CC[C@]2(C(=O)NCC(=O)O)CC[C@]3(C)C(=CC[C@@H]4[C@@]5(C)CC[C@H](O)[C@@](C)(CO)[C@@H]5CC[C@]43C)[C@@H]2C1 |  |  | > 10 | > 10 | > 10 | > 10 | > 10 |  |
| CCOC(=O)CNC(=O)[C@]12CCC(C)(C)C[C@H]1C1=CC[C@@H]3[C@@]4(C)CC[C@H](OC(C)=O)[C@@](C)(COC(C)=O)[C@@H]4CC[C@@]3(C)[C@]1(C)CC2 |  |  | 4.9 | 5.5 | 4.6 | 7.7 | 4.2 |  |
| CC1(C)CC[C@]2(C(=O)NCCCCCC(=O)O)CC[C@]3(C)C(=CC[C@@H]4[C@@]5(C)CC[C@H](O)[C@@](C)(CO)[C@@H]5CC[C@]43C)[C@@H]2C1 |  |  | > 10 | > 10 | > 10 | > 10 | > 10 |  |
| C[C@@H]1O[C@@H](O[C@H]2[C@H](O[C@H]3CC[C@@]4(C)[C@@H](CC[C@]5(C)[C@@H]4CC(=O)[C@]46OC(=O)[C@@]7(CCC(C)(C)C[C@H]74)CC[C@@]56C)[C@]3(C)CO)OC[C@H](O[C@@H]3O[C@H](CO)[C@@H](O)[C@H](O)[C@H]3O)[C@@H]2O)[C@H](O)[C@H](O)[C@H]1O | 290 | > 10 |  |  |  |  |  |  |
